This is an account of results in ChEMBL document CHEMBL1134593, “Acyclic and cyclopropyl analogues of adenosine bisphosphate antagonists of the P2Y1 receptor: structure-activity relationships and receptor docking” (J Med Chem, 2001).

For assay [1], the target named is P2Y purinoceptor 1 (Meleagris gallopavo) (UniProt P49652). Nature of the assay: In vitro antagonist activity against turkey P2Y1 receptor, expressed as percent of maximal inhibition at 100 uM. The assay is classed as functional. Further details: scale not given: the % may be the effect or the level left.
In another assay the target is P2Y purinoceptor 1 (Meleagris gallopavo, UniProt P49652). Nature of the assay: Inhibitory concentration against P2Y1 receptor in turkey erythrocyte membranes. The assay is classed as cell membranes. The gist of the method:
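Turkey erythrocytes labeled 18–24 h at 37 °C with 2-[3H]myo-inositol in inositol-free DMEM, then lysed hypotonically (5 mM sodium phosphate pH 7.4, 5 mM MgCl2, 1 mM EGTA) to give ghosts. Phospholipase C assayed in Hepes pH 7.0 buffer with 1 μM GTPγS, antagonist and 30 nM 2-MeSADP, 5 min at 30 °C. Total [3H]inositol phosphates quantified by anion exchange.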

Chain of P2Y purinoceptor 1 (P49652 whole entry): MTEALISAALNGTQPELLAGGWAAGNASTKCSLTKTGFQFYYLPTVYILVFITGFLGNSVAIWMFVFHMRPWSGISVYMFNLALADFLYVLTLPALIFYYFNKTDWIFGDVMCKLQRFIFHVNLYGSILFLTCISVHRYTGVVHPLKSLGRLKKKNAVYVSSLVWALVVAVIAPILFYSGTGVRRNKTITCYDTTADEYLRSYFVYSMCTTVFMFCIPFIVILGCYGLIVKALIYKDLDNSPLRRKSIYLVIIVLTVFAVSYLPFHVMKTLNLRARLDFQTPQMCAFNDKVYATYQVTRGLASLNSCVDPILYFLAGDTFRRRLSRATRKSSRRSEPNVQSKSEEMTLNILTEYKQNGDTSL
Chain of P2Y purinoceptor 1 (Meleagris gallopavo) (P49652 whole entry): as above

For `CNc1nc(Cl)nc2c1ncn2CCC(COP(=O)(O)O)COP(=O)(O)O`, the Activity in assay [1] worked out at 99%. For the same compound, the IC50 against P2Y purinoceptor 1 was found to be 0.84 µM.
For `CNc1nc(Cl)nc2c1ncn2C(COP(=O)(O)O)COP(=O)(O)O` the same measures were 100% and 4.56 µM.
In assay [1], `CNc1nc(Cl)nc2c1ncn2CC(COC(C)=O)COP(=O)(O)O` (stereo unspecified) came in with an Activity of 65%. Besides, the concentration for half-maximal inhibition (IC50) against P2Y purinoceptor 1 was 37.6 µM.
As to `CNc1nc(Cl)nc2c1ncn2CC(CO)COP(=O)(O)O` (stereo unspecified), the Activity in assay [1] was 68%. The compound also came in with a 50% inhibitory concentration (IC50) against P2Y purinoceptor 1 of 22.6 µM.
On to `CNc1nc(Cl)nc2c1ncn2CC(CCOP(=O)(O)O)CCOP(=O)(O)O`, for which the Activity in assay [1] is 100%. It took 2.04 µM to reach half-maximal inhibition at P2Y purinoceptor 1 (IC50).
In turn, `CNc1nc(Cl)nc2c1ncn2CC1[C@H](COP(=O)(O)O)[C@H]1COP(=O)(O)O` (stereo partly specified) returned an Activity in assay [1] of 100%. In addition, the IC50 against P2Y purinoceptor 1 came to 2.7 µM.
For `CNc1nc(Cl)nc2c1ncn2C[C@H]1[C@H](COP(=O)(O)O)[C@@H]1COP(=O)(O)O` the same measures were 100% and 1.74 µM.
For `CNc1nc(Cl)nc2c1ncn2C[C@@H](COP(=O)(O)O)OP(=O)(O)O` the same measures were 100% and 1.47 µM.
Regarding `CNc1ncnc2c1ncn2CCC(COP(=O)(O)O)COP(=O)(O)O`, in assay [1], the Activity turned out to be 100%. This compound had a 50% inhibitory concentration (IC50) at P2Y purinoceptor 1 of 1.6 µM.
The corresponding values for `CNc1nc(Cl)nc2c1ncn2CC(COP(=O)(O)O)COP(=O)(O)OP(=O)(O)O` (stereo unspecified) are 100% and 0.23 µM.
The corresponding values for `CNc1nc(Cl)nc2c1ncn2CC(COP(=O)(O)O)COP(=O)(OC)OC` (stereo unspecified) are 78% and 31 µM.
For `CNc1nc(Cl)nc2c1ncn2C1CC1(COP(=O)(O)O)COP(=O)(O)O` (stereo unspecified) the same measures were 100% and 2.36 µM.
In assay [1], `CNc1nc(Cl)nc2c1ncn2CC(COP(=O)(O)O)COP(=O)(O)O` returned an Activity of 100%. In addition, on P2Y purinoceptor 1, the IC50 was 0.48 µM.
The corresponding values for `CNc1nc(Cl)nc2c1ncn2CC1CC1(COP(=O)(O)O)COP(=O)(O)O` (stereo unspecified) are 100% and 1.9 µM.
`CNc1nc(Cl)nc2c1ncn2C[C@@H]1[C@H](COP(=O)(O)O)[C@@H]1COP(=O)(O)O` displayed an Activity in assay [1] of 100%. At P2Y purinoceptor 1, this compound registered a concentration for half-maximal inhibition (IC50) of 2.17 µM.
Consider `CNc1nc(Cl)nc2c1ncn2CC=C(COP(=O)(O)O)COP(=O)(O)O`, for which, in assay [1], the Activity is 100%. The compound further had a 50% inhibitory concentration (IC50) against P2Y purinoceptor 1 of 2.1 µM.
The corresponding values for `CNc1ncnc2c1ncn2CC(COP(=O)(O)O)COP(=O)(O)O` are 100% and 1.09 µM.
`CNc1nc(Cl)nc2c1ncn2C[C@H](COP(=O)(O)O)OP(=O)(O)O` returned an Activity in assay [1] of 100%. Also, the half-inhibitory concentration (IC50) against P2Y purinoceptor 1 is 7.86 µM.

The term IC50 denotes the concentration needed to halve the response being measured.
